Assay results published in ChEMBL document CHEMBL1671760, “Pharmacokinetics and pharmacogenomics of once-daily raltegravir and atazanavir in healthy volunteers” (Antimicrob Agents Chemother, 2010).

Key:
[1] = Cmax in healthy human plasma at 400 mg, po Bid for 1 week by LC-MS/MS analysis; assay type: ADME, organism-based; set-up: dose 400 mg, route oral
Summary of the method: (§1)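 Healthy volunteers (24–51 y) took raltegravir 400 mg twice daily for 1 week in a crossover with at least 3 days between arms, dosing ≥1 h before or 2 h after food. After a witnessed dose, blood was drawn at 1, 2, 4, 8 and 12 h, with meals from 1 h. Plasma was analysed by LC-MS-MS after acetonitrile precipitation, using noncompartmental linear-trapezoidal AUC and log10-transformed geometric means.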

[2] = Drug level in healthy human urine assessed as raltegravir-glucoronide at 400 mg, […] coadministered with atazanavir 400 mg, po qd for 1 week measured at 0-12 hrs post dose by LC-MS/MS analysis; assay type: ADME, organism-based; conditions: in vivo
Summary of the method: (§2)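 Steady state was reached after 1 week of once-daily raltegravir 400 mg with atazanavir 400 mg in healthy adults. All urine was collected over 24 h after the witnessed dose and combined into 2-h pools. Raltegravir and raltegravir-glucuronide were assayed by LC-MS-MS, and amounts excreted were summed for 0–12 h and 12–24 h.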

[3] = AUC (0 to tau) in healthy human at 400 mg, po Bid for 1 week by LC-MS/MS analysis; assay type: ADME, organism-based; conditions: plasma; summary of the method: as §1
Homo sapiens [4] = assay: AUC (12 to 24 hrs) in healthy human assessed as raltegravir-glucoronide at 400 mg, po […] coadministered with atazanavir 400 mg, po qd for 1 week by LC-MS/MS analysis; assay type: ADME, organism-based, Plasma; set-up: time 12-24 hr, dose 400 mg, route oral; conditions: in vivo
Summary of the method: (§3)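 Arm B of a crossover in healthy adults (24–51 y), separated from the other arm by at least 3 days. Subjects took raltegravir 400 mg plus atazanavir 400 mg once daily for 1 week in a semifasted state. Plasma was sampled over 24 h after a witnessed dose. Raltegravir was quantified by LC-MS-MS after acetonitrile protein precipitation, and the glucuronide by negative-mode SRM (m/z 619.1→316.0) with a d3 internal standard. Noncompartmental analysis used the linear trapezoidal rule.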

[5] = AUC (0 to12 hrs) in healthy human at 400 mg, po qd coadministered with atazanavir 400 mg, po qd for 1 week by LC-MS/MS analysis; conditions: plasma
[6] = Drug level in healthy human urine at 400 mg, po Bid for 1 week measured at 0-12 hrs post dose by LC-MS/MS analysis; assay type: ADME, organism-based; conditions: in vivo
Summary of the method: (§4)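 Healthy volunteers took raltegravir 400 mg twice daily for 1 week. After the witnessed dose, all urine was collected over 12 h and pooled into 2-h aliquots, then frozen at −70°C. Raltegravir and its glucuronide were measured by LC-MS-MS, and amounts were summed over 0–12 h. Values are geometric means of log10-transformed data.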

[7] = Drug level in healthy human urine at 400 mg, po Bid coadministered with atazanavir 400 mg, po qd for 1 week measured at 12 to 24 hrs post dose by LC-MS/MS analysis; assay type: ADME, organism-based; conditions: in vivo, in the assay text read “po qd” for “po Bid”; summary of the method: as §2
[8] = Apparent total plasma clearance in healthy human at 400 mg, po Bid coadministered with atazanavir 400 mg, po qd for 1 week by LC-MS/MS analysis; assay type: ADME, organism-based; conditions: in the assay text read “po qd” for “po Bid”
Summary of the method: (§5)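 Once-daily raltegravir 400 mg with atazanavir 400 mg was given for 1 week, with plasma and urine collected over 24 h and assayed by LC-MS-MS. Clearances were computed noncompartmentally: CL/F = dose/AUC(τ), renal CL = urinary amount/plasma AUC over the same interval, and Fe/F = Ae/(dose/F).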

Plasma [9] = assay: Ctau in healthy human plasma assessed as raltegravir-glucoronide at 400 mg, po Bid for 1 week by LC-MS/MS analysis; assay type: ADME, organism-based; conditions: in vivo, 168 h; summary of the method: as §1
Plasma [10] = assay: Plasma concentration in healthy human assessed as raltegravir-glucoronide at 400 mg, po […] coadministered with atazanavir 400 mg, po qd for 1 week measured 12 hrs post dose by LC-MS/MS analysis; assay type: ADME, organism-based; conditions: in vivo; summary of the method: as §3
[11] = AUC (12 to24 hrs) in healthy human at 400 mg, po qd coadministered with atazanavir 400 mg, po qd for 1 week by LC-MS/MS analysis; conditions: plasma
Plasma [12] = assay: Ctau in healthy human plasma assessed as raltegravir-glucoronide at 400 mg, […] coadministered with atazanavir 400 mg, po qd for 1 week by LC-MS/MS analysis; assay type: ADME, organism-based; conditions: in vivo, 168 h; summary of the method: as §3
Plasma [13] = assay: Plasma concentration in healthy human assessed as raltegravir-glucoronide at 400 mg, po Bid for 1 week measured 12 hrs post dose by LC-MS/MS analysis; assay type: ADME, organism-based; conditions: in vivo; summary of the method: as §1
[14] = Ratio of drug level to raltegravir-glucoronide level in healthy human urine at 400 mg, po Bid for 1 week by LC-MS/MS analysis; assay type: ADME, organism-based; conditions: in vivo, 168 h; summary of the method: as §4
[15] = Plasma concentration in healthy human at 400 mg, po qd coadministered with atazanavir 400 mg, po qd for 1 week measured 12 hrs post dose by LC-MS/MS analysis
[16] = Drug level in healthy human urine assessed as raltegravir-glucoronide at 400 mg, po Bid for 1 week measured at 0-12 hrs post dose by LC-MS/MS analysis; assay type: ADME, organism-based; conditions: in vivo; summary of the method: as §4
Plasma [17] = assay: Renal clearance in healthy human assessed as raltegravir-glucoronide at […] coadministered with atazanavir 400 mg, po qd for 1 week by LC-MS/MS analysis; assay type: ADME, organism-based; conditions: in vivo, 168 h; summary of the method: as §5
[18] = AUC (0 to12 hrs) in healthy human at 400 mg, po Bid for 1 week by LC-MS/MS analysis; assay type: ADME, organism-based; set-up: dose 400 mg, time < 12 hr, route oral; conditions: plasma; summary of the method: as §1
[19] = Ctau in healthy human plasma at 400 mg, po Bid for 1 week by LC-MS/MS analysis; assay type: ADME, organism-based; conditions: read-out: Ctau; summary of the method: as §1
[20] = Renal clearance in healthy human at 400 mg, po Bid for 1 week by LC-MS/MS analysis; assay type: ADME, organism-based; conditions: plasma, read-out: CL_renal
Summary of the method: (§6)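 Raltegravir 400 mg was given twice daily for 1 week, with 12-h plasma and urine profiles measured by LC-MS-MS. Apparent oral clearance was dose/AUC over the dosing interval. Renal clearance was the amount excreted in urine divided by plasma AUC over the same interval. Fe/F was Ae/(dose/F), with F unknown.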

[21] = Apparent clearance of oral drug in healthy human assessed as drug excreted unchanged at 400 mg, po Bid for 1 week by LC-MS/MS analysis; assay type: ADME, organism-based; conditions: in vivo, read-out: Fraction excreted unchanged; summary of the method: as §6
[22] = Drug level in healthy human urine at 400 mg, po Bid coadministered with atazanavir 400 mg, po qd for 1 week measured at 0-12 hrs post dose by LC-MS/MS analysis; assay type: ADME, organism-based; conditions: in vivo, in the assay text read “po qd” for “po Bid”; summary of the method: as §2
[23] = Cmax in healthy human plasma at 400 mg, po qd coadministered with atazanavir 400 mg, po qd for 1 week by LC-MS/MS analysis
[24] = Apparent total plasma clearance in healthy human at 400 mg, po Bid for 1 week by LC-MS/MS analysis; assay type: ADME, organism-based; summary of the method: as §6
[25] = Ratio of drug level to raltegravir-glucoronide level in healthy human urine at 400 mg, po Bid coadministered with atazanavir 400 mg, po qd for 1 week by LC-MS/MS analysis; assay type: ADME, organism-based; conditions: in vivo, 168 h, in the assay text read “po qd” for “po Bid”; summary of the method: as §2
[26] = Apparent clearance of oral drug in healthy human assessed as drug excreted unchanged at 400 mg, po […] coadministered with atazanavir 400 mg, po qd for 1 week by LC-MS/MS analysis; assay type: ADME, organism-based; conditions: in vivo, read-out: Fraction excreted unchanged; summary of the method: as §5
Homo sapiens [27] = assay: AUC (0 to12 hrs) in healthy human assessed as raltegravir-glucoronide at 400 mg, po Bid for 1 week by LC-MS/MS analysis; assay type: ADME, organism-based, Plasma; set-up: dose 400 mg, time < 12 hr, route oral; conditions: in vivo, 12 h; summary of the method: as §1
[28] = Plasma concentration in healthy human at 400 mg, po Bid for 1 week measured 12 hrs post dose by LC-MS/MS analysis; assay type: ADME, organism-based; summary of the method: as §1
[29] = Ctau in healthy human plasma at 400 mg, po qd coadministered with atazanavir 400 mg, po qd for 1 week by LC-MS/MS analysis
[30] = Drug level in healthy human urine assessed as raltegravir-glucoronide at 400 mg, […] coadministered with atazanavir 400 mg, po qd for 1 week measured at 12 to 24 hrs post dose by LC-MS/MS analysis; assay type: ADME, organism-based; conditions: in vivo; summary of the method: as §2
Plasma [31] = assay: Renal clearance in healthy human assessed as raltegravir-glucoronide at 400 mg, po Bid for 1 week by LC-MS/MS analysis; assay type: ADME, organism-based; conditions: in vivo, 168 h; summary of the method: as §6
[32] = Renal clearance in healthy human at 400 mg, […] coadministered with atazanavir 400 mg, po qd for 1 week by LC-MS/MS analysis; assay type: ADME, organism-based; conditions: plasma, read-out: CL_renal; summary of the method: as §5
Plasma [33] = assay: Cmax in healthy human plasma assessed as raltegravir-glucoronide at 400 mg, po Bid for 1 week by LC-MS/MS analysis; assay type: ADME, organism-based; set-up: dose 400 mg, route oral; conditions: in vivo, 168 h; summary of the method: as §1
Plasma [34] = assay: Cmax in healthy human plasma assessed as raltegravir-glucoronide at 400 mg, […] coadministered with atazanavir 400 mg, po qd for 1 week by LC-MS/MS analysis; assay type: ADME, organism-based; set-up: dose 400 mg, route oral; conditions: in vivo, 168 h; summary of the method: as §3
Homo sapiens [35] = assay: AUC (0 to tau) in human at 400 mg, po Bid coadministered with atazanavir 400 mg, po qd for 1 week by LC-MS/MS analysis; assay type: ADME, organism-based, Plasma; conditions: in vivo, 168 h, in the assay text read “po qd” for “po Bid”; summary of the method: as §3

Cc1nnc(C(=O)NC(C)(C)c2nc(C(=O)NCc3ccc(F)cc3)c(O)c(=O)n2C)o1 [RALTEGRAVIR]
Cmax [1]: 1020 ng/mL | Drug uptake [2]: 84.51 mg | AUC tau at 168 h [3]: 3530 ng·h/mL | AUC (Homo sapiens [4]): 342 ng·h/mL | AUC at 12 h [5]: 4660 ng·h/mL | Drug uptake [6]: 11.66 mg | Drug uptake [7]: 0.41 mg | CL/F [8]: 1100 mL/min | Ctau (Plasma [9]): 45 ng/mL | Cp (Plasma [10]): 41 ng/mL | AUC [11]: 875 ng·h/mL | Ctau (Plasma [12]): 8 ng/mL | Cp (Plasma [13]): 45 ng/mL | Ratio [14]: 7.08 | concentration at 12 h [15]: 69 ng/mL | Drug uptake [16]: 82.5 mg | CL_renal (Plasma [17]): 692 mL/min | AUC at 12 h [18]: 3530 ng·h/mL | concentration at 168 h [19]: 46 ng/mL | CL renal at 168 h [20]: 55 mL/min | dose excreted at 168 h [21]: 2.9% | Drug uptake [22]: 10.81 mg | Cmax [23]: 1400 ng/mL | CL/F [24]: 1890 mL/min | Ratio [25]: 7.81 | dose excreted at 168 h [26]: 3.5% | AUC (Homo sapiens [27]): 3267 ng·h/mL | concentration at 12 h [28]: 46 ng/mL | concentration at 168 h [29]: 18 ng/mL | Drug uptake [30]: 7.03 mg | CL_renal (Plasma [31]): 421 mL/min | CL renal at 168 h [32]: 39 mL/min | Cmax (Plasma [33]): 799 ng/mL | Cmax (Plasma [34]): 458 ng/mL | AUC (Homo sapiens [35]): 6080 ng·h/mL
